Results from ChEMBL document CHEMBL3877280, “Discovery of novel rivastigmine-hydroxycinnamic acid hybrids as multi-targeted agents for Alzheimer's disease” (Eur J Med Chem, 2017).
Calls of active or inactive are those of the source. The rule behind the calls is not given here.

Legend:
[1] = target: Cholinesterase (Homo sapiens) (UniProt P06276); experiment: Inhibition of BuChE (unknown origin) at 1 uM using acetylthiocholine iodide as substrate preincubated for 60 mins followed by substrate addition measured after 5 mins by Ellman's method relative to control
Method in brief: (§1)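 Ellman method at 37 °C. BuChE stock made in 0.1% gelatin, diluted to 0.13-0.100 AU/min. Enzyme preincubated with compound for 60 min in 0.1 M phosphate pH 8.0 with 40 µM DTNB, then 20 µM acetylthiocholine iodide added. A412 rate followed for 5 min against an enzyme-free blank; triplicates; percent inhibition from rates.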

HT-22 = experiment: Cytoprotective activity against H2O2-induced cell death in mouse HT22 cells assessed as increase in cell viability at 10 to 30 uM preincubated for 30 mins followed by H2O2 addition measured after 24 hrs by MTT assay; assay type: functional, cell-based
Method in brief: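 HT22 cells (DMEM/10% FBS, 10,000 cells/well) pretreated with compound for 30 min, then 500 µM H2O2 for 24 h. Viability by MTT; vehicle controls; mean ± SEM, n = 6.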

Mus musculus [2] = species: Mus musculus; experiment: Cytotoxicity against mouse HT22 cells assessed as reduction in cell viability at 10 uM after 24 hrs by MTT assay; assay type: toxicity, cell-based; conditions: ht-22, 24 h
Method in brief: (§2)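 HT22 cells grown in DMEM + 10% FBS at 37 °C, 5% CO2, seeded at 10,000 cells/well. Exposed to compound for 24 h; vehicle-only controls. Viability by MTT, mean ± SEM, n = 6.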

[3] = target: Amyloid-beta precursor protein (Homo sapiens) (UniProt P05067); experiment: Inhibition of HFIP-pretreated amyloid beta (1 to 42) (unknown origin) self-induced aggregation at 10 uM after 24 hrs by thioflavin-T fluorescence assay relative to control
[4] = Antioxidant activity assessed as DPPH radical scavenging activity at 10 uM incubated under dark condition for 60 mins by spectrophotometric method relative to control; assay type: functional
Method in brief: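 DPPH scavenging: compound at 10 µM final added to DPPH in ethanol (100 µM final), kept in dark at 25-26 °C for 60 min under dim light. Absorbance read at 517 nm. Capacity = (A1 − A2)/A1 × 100%, with A1 the control absorbance.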

[5] = target: Cholinesterase (Homo sapiens) (UniProt P06276); experiment: Inhibition of BuChE (unknown origin) at 5 uM using acetylthiocholine iodide as substrate preincubated for 60 mins followed by substrate addition measured after 5 mins by Ellman's method relative to control; method in brief: as §1
Mus musculus [6] = species: Mus musculus; experiment: Cytotoxicity against mouse HT22 cells assessed as reduction in cell viability at 100 uM after 24 hrs by MTT assay; assay type: toxicity, cell-based; conditions: ht-22, 24 h; method in brief: as §2
[7] = Cytoprotective activity against glutamate-induced cell death in mouse HT22 cells assessed as cell viability at 10 to 30 uM preincubated for 30 mins followed by H2O2 addition measured after 24 hrs by MTT assay; assay type: functional, HT-22
Method in brief: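 HT22 cells (DMEM/10% FBS, 10,000 cells/well) pretreated with compound for 30 min, then 2 mM glutamate for 24 h. Viability by MTT; vehicle controls; mean ± SEM, n = 6.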

[8] = Copper chelating activity assessed as Cu2+-compound complex formation by measuring bathochromic shift at 10 uM after 30 mins by UV-Visible spectrometric method
Method in brief: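 CuCl2 in water and compound (methanol stock diluted in PBS) brought up in absolute ethanol. Mixture stood 30 min at room temperature, then absorption spectrum recorded at room temperature.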

Amyloid-beta precursor protein (Homo sapiens), sequence (P05067 whole entry): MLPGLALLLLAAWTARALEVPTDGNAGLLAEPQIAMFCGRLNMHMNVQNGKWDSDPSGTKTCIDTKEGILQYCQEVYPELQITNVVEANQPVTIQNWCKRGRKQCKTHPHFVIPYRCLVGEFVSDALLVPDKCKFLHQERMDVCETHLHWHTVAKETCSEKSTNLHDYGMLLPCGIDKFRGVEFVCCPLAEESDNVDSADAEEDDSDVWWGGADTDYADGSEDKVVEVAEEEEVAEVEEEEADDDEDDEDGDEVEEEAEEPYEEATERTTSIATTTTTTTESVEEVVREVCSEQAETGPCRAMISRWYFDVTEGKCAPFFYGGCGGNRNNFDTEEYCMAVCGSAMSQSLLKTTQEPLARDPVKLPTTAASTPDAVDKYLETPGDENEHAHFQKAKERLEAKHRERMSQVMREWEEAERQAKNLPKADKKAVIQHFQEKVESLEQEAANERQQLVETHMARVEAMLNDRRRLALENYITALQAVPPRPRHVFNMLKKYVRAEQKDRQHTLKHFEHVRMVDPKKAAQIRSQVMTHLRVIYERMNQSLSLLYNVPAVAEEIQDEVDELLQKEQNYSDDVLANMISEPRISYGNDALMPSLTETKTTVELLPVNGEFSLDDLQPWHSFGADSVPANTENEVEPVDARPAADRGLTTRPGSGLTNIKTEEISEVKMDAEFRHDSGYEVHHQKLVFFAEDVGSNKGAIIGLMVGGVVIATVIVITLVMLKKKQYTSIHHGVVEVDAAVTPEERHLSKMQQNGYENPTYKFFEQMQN
Cholinesterase (Homo sapiens), sequence (P06276 whole entry): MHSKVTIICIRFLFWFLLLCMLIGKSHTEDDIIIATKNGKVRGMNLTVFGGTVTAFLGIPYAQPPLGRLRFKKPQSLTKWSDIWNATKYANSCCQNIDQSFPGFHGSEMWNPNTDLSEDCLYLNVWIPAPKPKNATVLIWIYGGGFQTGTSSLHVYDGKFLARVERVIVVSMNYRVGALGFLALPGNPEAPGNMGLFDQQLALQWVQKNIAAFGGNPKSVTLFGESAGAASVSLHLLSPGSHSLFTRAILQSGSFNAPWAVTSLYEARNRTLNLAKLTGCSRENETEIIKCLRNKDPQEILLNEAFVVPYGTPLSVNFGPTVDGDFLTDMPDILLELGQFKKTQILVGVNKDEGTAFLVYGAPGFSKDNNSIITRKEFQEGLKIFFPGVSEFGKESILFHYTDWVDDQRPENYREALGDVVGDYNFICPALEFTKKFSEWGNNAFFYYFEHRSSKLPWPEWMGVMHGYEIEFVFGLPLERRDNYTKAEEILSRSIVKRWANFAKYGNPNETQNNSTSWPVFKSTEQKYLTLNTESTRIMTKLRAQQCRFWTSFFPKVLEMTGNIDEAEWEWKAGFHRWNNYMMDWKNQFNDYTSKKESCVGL

Row | Structure (SMILES) | inhibition [1] | Activity (HT-22) | Activity (Mus musculus [2]) | inhibition [3] | Activity [4] | inhibition [5] | Activity (Mus musculus [6]) | Activity [7] | Activity [8]
1 | CCN(C)C(=O)Oc1cccc(CCNC(=O)/C=C/c2ccc(O)c(OC)c2)c1 | 72.3% | Active | Non-Toxic | 2.2% | 18.1% | 96.6% | Toxic |  | 
2 | Nc1c(/N=N/c2ccc(-c3ccc(/N=N/c4cc(S(=O)(=O)O)c5ccccc5c4N)cc3)cc2)cc(S(=O)(=O)O)c2ccccc12 |  |  |  | 86.5% |  |  |  |  | 
3 | CCN(C)C(=O)Oc1cccc(NC(=O)/C=C/c2ccc(O)c(O)c2)c1 | 49.6% | Active | Non-Toxic | 73.2% | 37% | 91% | Toxic | 52.9% | 
4 | CCN(C)C(=O)Oc1cccc(CCNC(=O)/C=C/c2ccc(O)c(O)c2)c1 | 76.3% | Active | Non-Toxic | 85.3% | 51.7% | 92% | Toxic |  | Active
5 | CCN(C)C(=O)Oc1cccc(CNC(=O)/C=C/c2ccc(O)c(OC)c2)c1 | 87.9% |  | Non-Toxic | 3.2% | 17.9% | 97.9% | Toxic |  | 
6 | CCN(C)C(=O)Oc1cccc(NC(=O)/C=C/c2ccc(O)c(OC)c2)c1 | 98% | Active | Non-Toxic | 13.2% | 19.5% | 98.3% | Toxic |  | 
7 | O=C(O)/C=C/c1ccc(O)c(O)c1 |  |  |  |  | 64.6% |  |  |  | 
8 | CCN(C)C(=O)Nc1cccc(NC(=O)/C=C/c2ccc(O)c(OC)c2)c1 | 19.4% | Active | Non-Toxic | 2.2% | 24.1% | 36.6% | Toxic |  | 
9 | CCN(C)C(=O)Nc1cccc(NC(=O)/C=C/c2ccc(O)c(O)c2)c1 | 13.8% | Active | Non-Toxic | 82.5% | 64.7% | 24.4% | Toxic | 56.9% | 
10 | CCN(C)C(=O)Oc1cccc(CNC(=O)/C=C/c2ccc(O)c(O)c2)c1 | 80.8% | Active | Non-Toxic | 77.6% | 69.7% | 97% | Toxic |  | 
11 | COc1cc(/C=C/C(=O)O)ccc1O |  |  |  |  | 19.9% |  |  |  | 
12 | CCN(C)C(=O)Oc1cccc([C@H](C)N(C)C)c1 | 61% |  |  |  |  | 93% |  |  | 
